# Source: PMC3990230 (Journal of medicinal chemistry, 2010)
# How the values were obtained:
# [1] = test system: NF-κB; test: NF-κB translocation assay; assay type: cell-based, Human; details: A549 cells, TNFα induced
# [2] = test system: IKK; assay type: cell-based, Human; details: A549 cells, TNFα induced, Western blot
# In short: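 A549 cells were pretreated with test compound at varying concentrations (4 hr), then stimulated with TNFα. Phosphorylation read-out: lysates taken at 7 min, probed anti-pS32-IκB, stripped and re-probed for total IκB. Stability read-out: TNFα 10 ng/ml for 20 min, total IκB only. NP-40 lysis (pH 7.4, phosphatase/protease inhibitors), 12.5% SDS-PAGE, nitrocellulose, 5% milk/TBS-T block, primary antibody ≥2 hr.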
# [3] = target: T1, recombinant IKKβ (Homo sapiens, UniProt O14920); test: In vitro IKK assay: 32P incorporation into GST-IκB; assay type: biochemical; details: 30 min at 30°C
# T1 sequence (O14920 1-756): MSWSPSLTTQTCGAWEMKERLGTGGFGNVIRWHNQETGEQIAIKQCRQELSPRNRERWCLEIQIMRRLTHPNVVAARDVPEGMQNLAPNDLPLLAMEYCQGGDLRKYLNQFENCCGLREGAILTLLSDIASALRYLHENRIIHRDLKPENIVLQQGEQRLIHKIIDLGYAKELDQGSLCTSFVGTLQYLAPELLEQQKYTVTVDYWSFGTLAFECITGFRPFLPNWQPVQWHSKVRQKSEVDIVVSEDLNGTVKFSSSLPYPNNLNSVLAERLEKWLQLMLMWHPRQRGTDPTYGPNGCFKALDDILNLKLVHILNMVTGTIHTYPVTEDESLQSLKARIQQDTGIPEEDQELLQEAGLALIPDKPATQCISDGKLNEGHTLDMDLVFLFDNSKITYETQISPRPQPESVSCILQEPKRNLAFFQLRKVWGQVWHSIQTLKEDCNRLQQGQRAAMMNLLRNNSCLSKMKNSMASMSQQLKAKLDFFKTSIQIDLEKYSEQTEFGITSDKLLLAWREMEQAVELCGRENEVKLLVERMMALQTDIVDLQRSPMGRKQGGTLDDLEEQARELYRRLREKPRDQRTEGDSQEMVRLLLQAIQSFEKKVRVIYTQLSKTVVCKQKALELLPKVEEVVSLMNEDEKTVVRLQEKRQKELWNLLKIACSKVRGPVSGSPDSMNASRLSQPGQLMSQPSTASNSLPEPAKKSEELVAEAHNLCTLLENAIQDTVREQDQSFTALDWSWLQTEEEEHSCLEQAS
# In short: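 Activated recombinant IKKβ (40 ng) in MOPS buffer (pH 7.0) preincubated with test compound for 30 min at room temperature. Mg-ATP mix (100 μM ATP), purified GST-IκBα (5 μg) and [γ-32P]ATP (0.5 μCi) added, then 30 min at 30°C. Reaction stopped by boiling in SDS sample buffer. Samples run on 12.5% SDS-PAGE with Coomassie staining. Read by autoradiography and scintillation counting of excised bands. Controls lacked enzyme or compound.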
# [4] = test system: A549 cells; test: Clonogenic assay; assay type: cell-based, Human; details: 9 day incubation
# In short: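 A549 cells seeded at 200 cells/well and incubated overnight, then exposed to test compound or DMSO vehicle. Medium and compound replaced every 3 days, for 9 days in total. Cells fixed in 10% TCA for 30 min at 4°C, water-washed, SRB-stained and rinsed with 1% acetic acid. Plates scanned, colonies counted and normalized to DMSO control.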
effect on IKKβ catalyzed incorporation of 32P into GST-IκB (in words) [3],Molecule,fold greater potency than curcumin in blocking nuclear localization of NF-κB [1],block of IκB phosphorylation and degradation (in words) [2],concentration with detectable inhibition of colony forming activity [4] [µM]
dose-dependent inhibition of IKKβ,"COc1cc(C=C(C(=O)/C=C/c2ccc(OC)c(OC)c2)C(=O)/C=C/c2ccc(OC)c(OC)c2)ccc1O [Compound 17, (1E,6E)-1,7-bis(3,4-dimethoxyphenyl)-4-(4-hydroxy-3-methoxybenzylidene)hepta-1,6-diene-3,5-dione]",more than 10 fold,potently block the IκB phosphorylation and degradation in a lower concentration,
dose-dependent inhibition of IKKβ,"COc1ccc(/C=C/C(=O)C(=Cc2ccc(F)cc2)C(=O)/C=C/c2ccc(OC)c(OC)c2)cc1OC [Compound 21, (1E,6E)-1,7-bis(3,4-dimethoxyphenyl)-4-(4-fluorobenzylidene)hepta-1,6-diene-3,5-dione]",more than 10 fold,potently block the IκB phosphorylation and degradation in a lower concentration,
dose-dependent inhibition of IKKβ,"COc1cc(/C=C/C(=O)C(=Cc2cccc(OC)c2OC)C(=O)/C=C/c2ccc(O)c(OC)c2)ccc1O [Compound 35, (1E,6E)-4-(2,3-dimethoxybenzylidene)-1,7-bis(4-hydroxy-3-methoxyphenyl)hepta-1,6-diene-3,5-dione]",,potently block the IκB phosphorylation and degradation in a lower concentration,

Molecule,effect on IKKβ catalyzed incorporation of 32P into GST-IκB (in words) [3],fold greater potency than curcumin in blocking nuclear localization of NF-κB [1],block of IκB phosphorylation and degradation (in words) [2],concentration with detectable inhibition of colony forming activity [4] [µM]
"5-hydroxy-1, 7-bis(4-hydroxy-3-methoxyphenyl)hepta-1, 4, 6-trien-3-one [Curcumin, reference compound]",no obvious effect,,block IκB phosphorylation and degradation when high concentrations were used,4
